Screening data: PubChem BioAssay, several laboratories
The list is not random: actives were taken first. Their share in the collection is about 2.1%.
APJ agonist – APJ receptor agonism | P35414 | CHO-K1 APJ PathHunter beta-arrestin, luminescence; 0% DMSO wells, 100% apelin | activation, % at 20 µM | hit rate 0.11% among 330,000;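 active = activation more than six SD over the plate average, tested at 20 µM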
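Assay system: CHO-K1 APJ beta-arrestin complementation cell line / Compound: single test compound dose, 20 µM final, 1% DMSO / Times: overnight seeding, 90 min compound at 25 °C, 1 h detection / Technique: beta-gal luminescence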
CCR6 antag – CCR6 (human) receptor antagonism | AID 493098 | P51684 | CHO-K1 CCR6 PathHunter beta-arrestin, luminescence, CCL20-stimulated | hit rate 0.49% among 340,000 | inhibition, % at 20 µM;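 active = compounds whose inhibition of the agonist-driven luminescence signal at 20 µM reaches about 50%, limit read from the data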;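 also: cells stimulated with CCL20 at 14 nM final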
HTR2A ag – activates the mouse 5-HT2A serotonin receptor; P35363; CHO-K1 mHTR2A beta-arrestin complementation, luminescence; percent of 30 µM serotonin response; activation, % at 7.6 µM; hit rate 0.66% among 360,000;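 active = activation above a run cutoff, the mean activation of all tested compounds plus 3 SD, cut at about 14% in these data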
Target sequence (P35363 whole entry, looked up): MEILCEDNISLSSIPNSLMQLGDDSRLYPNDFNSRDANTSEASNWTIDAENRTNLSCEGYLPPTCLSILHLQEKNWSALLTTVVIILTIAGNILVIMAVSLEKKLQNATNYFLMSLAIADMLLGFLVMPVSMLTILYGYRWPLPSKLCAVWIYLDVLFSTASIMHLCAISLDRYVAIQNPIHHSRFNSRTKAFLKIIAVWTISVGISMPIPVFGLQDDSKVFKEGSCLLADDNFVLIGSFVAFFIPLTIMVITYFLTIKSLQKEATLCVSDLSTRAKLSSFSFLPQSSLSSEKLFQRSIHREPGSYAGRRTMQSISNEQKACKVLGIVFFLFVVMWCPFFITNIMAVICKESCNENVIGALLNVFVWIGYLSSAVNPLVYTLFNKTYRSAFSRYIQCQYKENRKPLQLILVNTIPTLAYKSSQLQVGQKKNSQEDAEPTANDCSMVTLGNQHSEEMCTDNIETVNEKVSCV
CXCR6 block – inhibitors of human CXCR6 receptor; hit rate 0.36% among 360,000; CHO-K1 PathHunter CXCR6 beta-arrestin, luminescence; O00574; AID 602244; inhibition, % at 20 µM; in the data active = inhibition above about 34%, passing the limit was not always enough;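 also: antagonist mode with CXCL16 agonist at 10 nM final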
APJ antagonist – APJ receptor antagonism | hit rate 0.32% among 330,000 | P35414 | inhibition, % at 20 µM | CHO-K1 APJ beta-arrestin complementation, luminescence | AID 2521;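 active = inhibition above about 40% at 20 µM, limit read from the data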;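 also: cells challenged with 10 nM apelin-13 agonist together with compound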
EBI2 block – blocks human EBI2 receptor beta-arrestin signaling; P32249; inhibition, % at 5 µM; AID 651636; hit rate 0.81% among 360,000; EBI2 beta-arrestin recruitment, luminescence, 7a,25-OHC stimulated; in the data active = inhibition above about 38%;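 also: enzyme fragment complementation signal reports receptor beta-arrestin coupling in cells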
OPRM1 ag – OPRM1 agonism in mouse HTR2A counterscreen. shares compounds with HTR2A ag. U2OS OPRM1 beta-arrestin PathHunter, luminescence; DMSO 0%, DAMGO 9.3 µM 100%. activation, % at 9.3 µM. hit rate 5.3% among 2,300;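 active = mean activation above the mean of DMSO-only wells plus 3 SD, cut at about 0.5% in these data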
m5-HT2A ag conf – mouse HTR2A agonism confirmed | hit rate 19% among 2,300 | activation, % at 7.6 µM | CHO-K1 PathHunter beta-arrestin recruitment, luminescence; DMSO 0%, 30 µM serotonin 100% | shares compounds with HTR2A ag;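 active = mean activation across triplicates above the hit threshold derived in the original primary screen, cut at about 15% in these data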
Hits are given with their value; 0 = inactive; - = no result given.

SMILES | APJ agonist | CCR6 antag | HTR2A ag | CXCR6 block | APJ antagonist | EBI2 block | OPRM1 ag | m5-HT2A ag conf
C=CCN(CC=C)C(=O)CCc1nnc(CCc2c[nH]c3ccccc23)o1 | 0 | 0 | 0 | 0 | 0 | 0 | - | -
CC1=NN(c2ccc(C)cc2)C(=O)/C1=C\c1ccc(Br)s1 | 0 | 0 | 0 | 0 | 0 | 0 | - | -
COc1cc(/C=C2\CC/C(=C\c3cc(OC)c(OC)c(OC)c3)C2=O)cc(OC)c1OC | 0 | 0 | 0 | 0 | 0 | 0 | - | -
Cc1ccc(C(=O)NCc2ccco2)cc1S(=O)(=O)N1CCCCC1 | 0 | 0 | 0 | 0 | 0 | 0 | - | -
CCN(CC)CCn1c(NC(=O)c2ccc(Cl)cc2)nc2ccccc21 | 0 | 0 | 18 | 0 | 0 | 0 | - | 0
COCc1cc(CN2CCCC(C(=O)Nc3cccc(-n4cnnn4)c3)C2)ccc1OC (stereo unspecified) | 0 | - | 0 | 0 | 0 | 0 | - | -
CCOC(=O)c1c(NC(=O)CS(=O)(=O)c2cn(CC)c3ccccc23)sc2c1CCCC2 | 0 | 0 | 0 | 0 | 0 | 0 | - | -
COc1ccc(/C=N/NC(=O)c2cccc([N+](=O)[O-])c2)cc1OC(=O)c1ccc(C)cc1 | 0 | 0 | 20 | 0 | 0 | 0 | 0 | 0
CCOc1cccc(CN2CCCC(C(=O)c3cc(Cl)ccc3OC)C2)c1O (stereo unspecified) | 0 | 0 | 23.0 | 0 | 0 | 0 | 0 | 0
O=C(Nc1nnc(C2CC2)s1)c1cc(S(=O)(=O)N2CCCCC2)ccc1N1CCOCC1 | 0 | 0 | 23.9 | 0 | 0 | 0 | 0 | 0
Cc1ccccc1C(=O)Nc1cccc(-c2cn3ccccc3n2)c1 | 0 | 0 | 16 | 0 | 0 | 0 | 0 | 0
Cc1ccc(/C=C2\SC(N3CCCC3)=NC2=O)cc1 | 0 | - | - | - | 0 | - | - | -
COc1ccc(-c2cc(C)no2)cc1S(=O)(=O)NCCCN1CCN(c2ccccc2)CC1 | 0 | 0 | 17 | 0 | 0 | 0 | 0 | 26
COc1cc(/C=C/C(=O)O)cc(S(=O)(=O)Nc2ccccc2Oc2ccccc2)c1OC | 0 | 0 | 0 | 0 | 0 | 0 | - | -
COc1ccc(-c2nc(CS(=O)CC(=O)NCCCN3CCOCC3)c(C)o2)cc1OC (stereo unspecified) | 0 | 0 | 17 | 0 | 0 | 0 | 0 | 0
COc1ccc(CN2CCN(C(=O)c3ccco3)CC2)cc1OCc1ccccc1 | 0 | 0 | 19 | 0 | 0 | 0 | 0 | 74
CC1CC(C)CN(C(=O)CNC(=O)c2ccc3ccccc3c2)C1 (stereo unspecified) | 0 | 0 | 0 | 0 | 0 | 0 | - | -
O=C(NCC(c1ccco1)N1CCN(c2ccccc2F)CC1)C(=O)NC1CCCC1 (stereo unspecified) | 0 | 0 | 0 | 0 | 0 | 0 | - | -
CCc1nnc(NC(=O)c2cc(S(=O)(=O)N3CCOCC3)ccc2N2CCCCC2)s1 | - | 0 | 0 | 0 | - | 0 | - | -
COc1ccc(NC(=O)CSc2nnc(-c3cccnc3)o2)c(OC)c1 | 0 | 0 | 0 | 0 | 0 | 0 | - | -
CCN(CC(=O)Nc1ccc(NC(C)=O)cc1)C(=O)c1ccc(COc2ccc(C(C)(C)C)cc2)cc1 | - | 0 | 0 | 0 | - | 0 | - | -
CC(=O)Nc1ccc(C2=CC(=O)C[C@H](c3ccc(Cl)cc3)C2)cc1 | 0 | 0 | 0 | 0 | 0 | 0 | - | -
N#CC1(Nc2ccc(Br)cc2)CCCC1 | - | 0 | 0 | 0 | - | 0 | - | -
CC1CCN(S(=O)(=O)N2CCCC(C(=O)NCc3ccccc3Cl)C2)CC1 (stereo unspecified) | 0 | 0 | 0 | 0 | 0 | 0 | - | -
Cc1cc(C(=O)NC2CCCN(Cc3ccc(Cl)cc3)C2)n(C)n1 (stereo unspecified) | 0 | 0 | 0 | 0 | 0 | 0 | - | -
SMILES | APJ agonist | CCR6 antag | HTR2A ag | CXCR6 block | APJ antagonist | EBI2 block | OPRM1 ag | m5-HT2A ag conf
COC(=O)c1cc(NC(=O)c2cc3ccccc3o2)cc(C(=O)OC)c1 | 0 | 0 | 0 | 0 | 0 | 0 | - | -
O=C(CCN1CCN(c2ccccc2)CC1)N/N=C/c1ccccc1OC(F)F | 0 | 0 | 17.3 | 0 | 0 | 0 | 0 | 49.7
O=C(COC(=O)/C=C/c1cccs1)NC(=O)Cc1ccccc1 | 0 | 0 | 0 | 0 | 0 | 0 | - | -
O=C(COC(=O)c1nc(Cl)ccc1Cl)Nc1ccc2[nH]c(=O)[nH]c2c1 | 0 | 0 | 0 | 0 | 0 | 0 | - | -
COc1ccc2[nH]cc(CCNC(=S)NC3CCCC3)c2c1 | 0 | 0 | 0 | 0 | 0 | 0 | - | -
CN(C)c1ccc(N=Nc2ccccc2Br)cc1 | 0 | 0 | 0 | 0 | 0 | 0 | - | -
CCS(=O)(=O)N1CCC2(CC1)OCCN2S(=O)(=O)c1ccc(OC)cc1 | 0 | 0 | 0 | 0 | 0 | 0 | - | -
Cc1nn(CC(=O)Nc2ccc3c(c2)OCCO3)c(C)c1[N+](=O)[O-] | 0 | 0 | 0 | 0 | 0 | 0 | - | -
C[C@H](CO)N1C[C@H](C)[C@@H](CN(C)CC2CC2)Oc2c(NC(=O)Cc3ccccc3)cccc2C1=O | 0 | 0 | 16 | 0 | 0 | 0 | 0 | 0
Cc1noc(C)c1S(=O)(=O)Nc1ccc2c(c1)C(=O)N([C@H](C)CO)C[C@H](C)[C@@H](CN(C)C(=O)NC1CCCCC1)O2 | 0 | 0 | 15 | 0 | 0 | 0 | 0 | 0
Cc1cccc(S(=O)(=O)N(C)C[C@H]2OCc3cn(nn3)CCCC(=O)N([C@@H](C)CO)C[C@@H]2C)c1 | - | - | 0 | 0 | - | 0 | - | -
CCOC(=O)c1ccc(NC(=O)C23CCC(C)(C(=O)O2)C3(C)C)cc1 (stereo unspecified) | 0 | 0 | 18.0 | 0 | 0 | 0 | 0 | 0
O=[N+]([O-])c1cc(-c2nnc(Nc3ccc(O)cc3)c3ccccc23)ccc1N1CCOCC1 | 0 | 0 | 31 | 0 | 0 | 0 | 0 | 21
CC(=O)Nc1ncc(Sc2ccc([N+](=O)[O-])cc2)s1 | - | 0 | 20 | 0 | - | 0 | 0 | 0
COc1ccc(CCNC(=O)c2c(Cl)ccc(Cl)c2OC)cc1OC | 0 | 0 | 31 | 0 | 0 | 0 | 0 | 0
CC(C(=O)Nc1cccc(S(=O)(=O)N2CCOCC2)c1)N1CCN(C/C=C/c2ccccc2)CC1 (stereo unspecified) | 0 | 0 | 17 | 0 | 0 | 0 | 0 | 21
Cc1[nH]n(-c2ccccc2)c(=O)c1N=Nc1ccccc1C(=O)O | 0 | 0 | 18 | 0 | 0 | 0 | 0 | 0
O=C(N[C@H](CO)c1ccccc1)[C@H]1O[C@@H](n2ccc(=O)[nH]c2=O)[C@H](O)[C@@H]1O | - | - | 15 | 0 | - | 0 | 0 | 0
CC(C)C[C@H]1CN=C(N(C)C)N1CC(C)C | 0 | 0 | 24 | 0 | 0 | 0 | 0 | 0
CCc1nnc(NC(=O)CCC(=O)N2CCN(Cc3ccccc3)CC2)s1 | 0 | 0 | 16.3 | 0 | 0 | 0 | 0 | 0
